Source: publication PMC2978023 (Journal of immunology (Baltimore, Md. : 1950), 2008)
Values joined by “and” are separate entries in the source; they are usually repeats but may differ in a detail not shown here. Equal values may be shown once.

Tests used:
[1] = test system: caspase-8; assay: Caspase-8 cleavage in PMN lysates, Western blot; assay type: cell-based, human; settings: PMN lysate, 16 h; proteins 1 μM, peptides 100 μM; six donors
[2] = test system: αMβ2 on K562 cells; assay: Soluble ligand binding to K562 cells expressing αMβ2, FACS; design: species or system human; settings: 40 min, 37 °C
Method in brief: (§1)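 Transiently transfected K562 cells were incubated with soluble Alexa 488-labelled Plg or Ang(1–4) for 40 min at 37°C in HBSS containing 1 mM CaCl₂ and 1 mM MgCl₂. Cells were washed twice and bound ligand was quantified by FACS; three independent experiments. For inhibition, cells were pretreated for 20 min at 37°C with function-blocking anti-αM or anti-β2 mAbs (20 μg/ml) or NIF (20 nM).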

[3] = target: recombinant purified β2 subunit (Homo sapiens, UniProt P05107); assay: Solid-phase binding to purified β2 subunit; settings: solid-phase binding, αM versus β2
Method in brief: (§2)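 Purified recombinant αMβ2, αM or β2 (from HEK293 lines) was coated overnight at 4°C in TBS with 10 mM n-octyl-β-D-glucopyranoside and postcoated with 0.5% PVP for 1 h at 37°C. Biotinylated Plg or Ang(1–4) (0–10 μM) was bound for 2 h at 37°C in the same buffer plus 1 mM CaCl₂/MgCl₂. Binding was detected with alkaline phosphatase–avidin and pNPP at A405. Kd came from a one-site binding fit.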

[4] = test system: ERK1/2; assay: ERK1/2 phosphorylation in transfected K562 cells, Western blot; assay type: cell-based, human; settings: 37 °C
Method in brief: (§3)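 Transiently transfected K562 cells (αM, β2, αMβ2 or mock) were exposed to ligands for 30 min at 37°C and lysed in ice-cold buffer. Equal protein was run on SDS-PAGE and blotted with the PathScan Multiplex Western Cocktail I, then reprobed for total ERK1/2; blots shown are representative of three experiments.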

[5] = test system: mock-transfected K562 cells; assay: Apoptosis of mock-transfected K562 cells, annexin V, FACS; assay type: cell-based, human; settings: 16 h, 37 °C; proteins 1 μM, peptides 100 μM; no ligand 81 ± 8; mean ± SEM, n = 5
[6] = test system: αM subunit on K562 cells; assay: Soluble ligand binding to K562 cells expressing αM, FACS; design: species or system human; settings: 40 min, 37 °C
Method in brief: as §1

[7] = test system: ERK1/2; assay: ERK1/2 phosphorylation in PMNs, Western blot; assay type: cell-based, human; settings: PMN stimulated with 1 nM PMA, 30 min, 37 °C; proteins 1 μM, peptides 100 μM
Method in brief: (§4)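 Human PMNs stimulated with 1 nM PMA were incubated with ligands for 30 min at 37°C in HBSS with 1 mM CaCl₂, 1 mM MgCl₂, 0.1% BSA, pH 7.4. Cells were lysed in ice-cold Tris/EDTA/detergent buffer with phosphatase and protease inhibitors. Equal protein was immunoblotted for phospho- and total Akt or ERK1/2, with actin. Inhibition arm: 20 min pretreatment at 37°C with 10 μM Akt inhibitor, 50 μM PD98059, 50 nM NIF, or F(ab′)₂ anti-αM or anti-MHC-1 (20 μg/ml), then 1 μM Plg.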

[8] = test system: Bax; assay: Bax cleavage in PMN lysates, Western blot; assay type: cell-based, human; settings: PMN lysate, 16 h; proteins 1 μM, peptides 100 μM; six donors
[9] = test system: caspase-3; assay: Caspase-3 cleavage in PMN lysates, Western blot; assay type: cell-based, human; settings: PMN lysate, 16 h; proteins 1 μM, peptides 100 μM; six donors
[10] = test system: αMβ2; assay: αMβ2 clustering on PMNs, fluorescence microscopy; assay type: cell-based, human; settings: 4 h, 37 °C; proteins 1 μM, peptides 100 μM; anti-αM OKMI staining; four donors
Method in brief: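 Human PMNs were exposed to ligands (proteins 1 μM, peptides 100 μM) for 4 h at 37°C, or to 1 μM Plg together with clustering inhibitors at the final concentrations used in apoptosis assays. Cells were fixed in 4% paraformaldehyde and stained with anti-αM mAb OKMI plus Alexa 488 goat anti-mouse IgG. They were cytospun, mounted and imaged by fluorescence microscopy (×40/0.7 NA); PMNs came from four donors.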

[11] = test system: apoptotic PMNs; assay: Competition with annexin V-FITC binding to apoptotic PMNs; assay type: cell-based, human; settings: 0–10 μM, data not shown
[12] = test system: caspase-8; assay: Caspase-8 cleavage in K562 cell lysates, Western blot; assay type: cell-based, human; settings: K562 αMβ2 transfectants, 24 h, 37 °C; proteins 1 μM, peptides 100 μM
[13] = test system: Akt; assay: Akt phosphorylation in PMNs, Western blot; assay type: cell-based, human; settings: PMN stimulated with 1 nM PMA, 30 min, 37 °C; proteins 1 μM, peptides 100 μM
Method in brief: as §4

[14] = test system: human PMNs; settings: Plg 1 μM, 16 h, 37 °C; media alone 90 ± 21; mean ± SEM, n = 6
[15] = test system: Akt; assay: Akt phosphorylation in transfected K562 cells, Western blot; assay type: cell-based, human; settings: 37 °C
Method in brief: as §3

[16] = test system: Bax; assay: Bax cleavage in K562 cell lysates, Western blot; assay type: cell-based, human; settings: K562 αMβ2 transfectants, 24 h, 37 °C; proteins 1 μM, peptides 100 μM
[17] = test system: caspase-3; assay: Caspase-3 cleavage in K562 cell lysates, Western blot; assay type: cell-based, human; settings: K562 αMβ2 transfectants, 24 h, 37 °C; proteins 1 μM, peptides 100 μM
[18] = test system: β2 subunit on K562 cells; assay: Soluble ligand binding to K562 cells expressing β2, FACS; design: species or system human; settings: 40 min, 37 °C
Method in brief: as §1

[19] = test system: αM^(Ile316→Gly)β2 on K562 cells; assay: Adhesion of K562 cells expressing αM^; assay type: cell-based, human; settings: K562 αM^(Ile316→Gly)β2, data not shown
[20] = target: recombinant purified integrin αMβ2 (Homo sapiens, UniProt P05107+P11215); assay: Solid-phase binding to purified αMβ2; settings: higher for Plg than for Ang(1–4)
Method in brief: as §2

Sequence of recombinant purified β2 subunit (P05107 23-769): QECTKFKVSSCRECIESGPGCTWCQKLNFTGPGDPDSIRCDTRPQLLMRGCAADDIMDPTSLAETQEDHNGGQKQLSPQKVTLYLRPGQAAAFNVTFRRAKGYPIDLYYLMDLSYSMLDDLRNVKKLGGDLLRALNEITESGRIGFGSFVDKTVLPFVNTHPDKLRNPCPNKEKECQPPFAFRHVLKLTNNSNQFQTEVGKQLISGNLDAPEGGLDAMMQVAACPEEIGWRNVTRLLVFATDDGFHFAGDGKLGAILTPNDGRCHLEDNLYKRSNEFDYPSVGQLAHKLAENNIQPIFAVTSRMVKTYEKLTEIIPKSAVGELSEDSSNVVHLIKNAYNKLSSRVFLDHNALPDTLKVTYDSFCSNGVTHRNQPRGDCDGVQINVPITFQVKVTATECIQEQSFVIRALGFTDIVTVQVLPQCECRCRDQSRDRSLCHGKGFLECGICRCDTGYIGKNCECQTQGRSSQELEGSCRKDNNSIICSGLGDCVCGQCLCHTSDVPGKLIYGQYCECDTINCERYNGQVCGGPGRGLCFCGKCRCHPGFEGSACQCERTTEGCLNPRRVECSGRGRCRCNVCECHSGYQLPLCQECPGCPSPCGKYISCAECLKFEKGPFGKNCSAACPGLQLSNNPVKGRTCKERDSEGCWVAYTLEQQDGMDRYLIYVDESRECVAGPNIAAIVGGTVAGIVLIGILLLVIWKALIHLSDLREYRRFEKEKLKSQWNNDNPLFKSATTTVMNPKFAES
Sequence of recombinant purified integrin αMβ2 (P05107 23-769, other chains not shown): as the sequence (P05107 23-769) above

## plasminogen [Plg]
[1]
  caspase-8 fragment: absent
[2]
  soluble ligand binding, αMβ2 cells (in words): bound both ligands
[3]
  recognition by individual integrin subunits (in words): interacted with the individual αM and β2 subunits with similar affinities
[4]; K562 expressing αM, 30 min
  ERK1/2 activation, αM cells: strongly induced
[4]; K562 expressing αMβ2, 30 min
  ERK1/2 activation, αMβ2 cells: strongly induced
[4]; K562 mock or expressing β2, 30 min
  ERK1/2 phosphorylation, mock and β2 cells: poorly induced
[5]
  K562 early/late apoptosis (% annexin V+ cells), mock: 78 ± 10%
[6]
  soluble ligand binding, αM cells (in words): bound both ligands
[7]
  ERK1/2 activation: induced ERK1/2 activation
[8]
  22-kDa Bax fragment: absent
[9]
  18-kDa caspase-3 fragment: absent
[10]
  αMβ2 macroclusters on PMN surface: detected
[11]
  competition with annexin V-FITC binding: did not compete with annexin V-FITC binding at any concentration tested
[12]
  caspase-8 cleavage product, αMβ2 cells: not detected
[13]
  Akt phosphorylation: robust Akt phosphorylation
[14]
  PMN early/late apoptosis (% annexin V+ cells), Plg alone: 32 ± 10% and 32 ± 105%
[15]; K562 expressing αM or β2, or mock-transfected, 30 min
  Akt phosphorylation, αM, β2 and mock cells: not in K562 cells expressing the individual αM or β2 subunits (Fig. 6A) or mock-transfected cells
[15]; K562 expressing αM(1119Δ)β2, αMβ2(728Δ) or αM/αLβ2, Plg, 30 min
  Akt activation, tailless and chimeric αMβ2: no Akt activation could be detected
[15]; K562 expressing αMβ2, 30 min
  Akt phosphorylation, αMβ2 cells: robust Akt phosphorylation
[16]
  Bax cleavage product, αMβ2 cells: not detected
[17]
  caspase-3 cleavage product, αMβ2 cells: not detected
[18]
  soluble ligand binding, β2 cells (in words): bound soluble Plg
[19]
  adhesion to Plg versus wild type: enhanced adhesion to Plg
[20]
  affinity of αMβ2 for Plg relative to Ang(1–4): ~ 10 fold
